Source: ChEMBL document CHEMBL1155210, “The discovery of tertiary-amine LXR agonists with potent cholesterol efflux activity in macrophages” (Bioorg Med Chem Lett, 2009)

molecular target: Oxysterols receptor LXR-beta (Homo sapiens) (UniProt P55055); assay: Agonist activity at human LXRbeta assessed as association of SRC1 to LXRbeta ligand binding domain by FRET based cell-free ligand sensing assay relative to 2-(3-(3-((2-chloro-3-(trifluoromethyl)benzyl)(2,2-diphenylethyl)amino)propoxy)phenyl)acetic acid; parameters: concentration or dose not given beside the values

| Activity | SMILES |
| --- | --- |
| 70% | C[C@@H](COc1cccc(CC(=O)O)c1)CN(Cc1cccc(C(F)(F)F)c1Cl)CC(c1ccccc1)c1ccccc1 |
| 95% | CC(C)(C(=O)O)c1cccc(OCCCN(Cc2cccc(C(F)(F)F)c2Cl)CC(c2ccccc2)c2ccccc2)c1 |
| 75% | O=C(O)Cc1ccc2cc(CCN(Cc3cccc(C(F)(F)F)c3Cl)CC(c3ccccc3)c3ccccc3)oc2c1 |

molecular target: T1, Oxysterols receptor LXR-beta (Homo sapiens, UniProt P55055); assay: Agonist activity at human LXRbeta assessed as association of SRC1 to LXRbeta ligand binding domain by FRET based cell-free ligand sensing assay
T1 sequence (P55055 whole entry): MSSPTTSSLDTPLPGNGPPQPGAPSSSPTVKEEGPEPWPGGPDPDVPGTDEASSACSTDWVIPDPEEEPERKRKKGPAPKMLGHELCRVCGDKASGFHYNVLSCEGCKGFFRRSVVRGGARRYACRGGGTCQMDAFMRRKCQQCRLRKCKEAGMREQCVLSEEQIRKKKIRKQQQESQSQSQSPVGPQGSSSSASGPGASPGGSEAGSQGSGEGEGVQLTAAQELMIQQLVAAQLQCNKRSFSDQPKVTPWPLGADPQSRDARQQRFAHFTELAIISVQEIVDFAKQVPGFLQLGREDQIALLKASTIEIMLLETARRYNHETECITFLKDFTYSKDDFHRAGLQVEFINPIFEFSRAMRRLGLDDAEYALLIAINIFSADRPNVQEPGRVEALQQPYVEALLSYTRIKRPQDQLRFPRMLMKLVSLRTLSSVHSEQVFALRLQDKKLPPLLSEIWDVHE
Procedure, shortened: (§1)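 Cell-free FRET ligand-sensing assay measuring ligand-dependent recruitment of a 24-amino-acid steroid receptor coactivator 1 (SRC1) fragment to the LXR ligand-binding domain. Percent efficacy is expressed against the maximal agonist response of the reference agonist. Values are means of at least two experiments, standard deviation ≤10%.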

| EC50 | SMILES |
| --- | --- |
| 86 nM | C[C@@H](COc1cccc(CC(=O)O)c1)CN(Cc1cccc(C(F)(F)F)c1Cl)CC(c1ccccc1)c1ccccc1 |
| 15 nM | CC(C)(C(=O)O)c1cccc(OCCCN(Cc2cccc(C(F)(F)F)c2Cl)CC(c2ccccc2)c2ccccc2)c1 |
| 63 nM | O=C(O)Cc1ccc2cc(CCN(Cc3cccc(C(F)(F)F)c3Cl)CC(c3ccccc3)c3ccccc3)oc2c1 |

test system: Macrophage; assay: Increase in ABCG1 gene expression in human primary macrophages at 100 nM relative to control; type: functional

| SMILES | fold change (FC) |
| --- | --- |
| CC(C)(C(=O)O)c1cccc(OCCCN(Cc2cccc(C(F)(F)F)c2Cl)CC(c2ccccc2)c2ccccc2)c1 | 11.2 |

test system: Macrophage; assay: Increase in ABCG1 gene expression in human primary macrophages at 30 nM relative to control; type: functional

| SMILES | fold change (FC) |
| --- | --- |
| CC(C)(C(=O)O)c1cccc(OCCCN(Cc2cccc(C(F)(F)F)c2Cl)CC(c2ccccc2)c2ccccc2)c1 | 7.5 |

test system: Macrophage; assay: Increase in ABCA1 gene expression in human primary macrophages at 100 nM relative to control; type: functional

| SMILES | fold change (FC) |
| --- | --- |
| CC(C)(C(=O)O)c1cccc(OCCCN(Cc2cccc(C(F)(F)F)c2Cl)CC(c2ccccc2)c2ccccc2)c1 | 4 |

test system: Macrophage; assay: Increase in ABCG1 gene expression in human primary macrophages; type: functional, cell-based

| SMILES | Activity |
| --- | --- |
| CC(C)(C(=O)O)c1cccc(OCCCN(Cc2cccc(C(F)(F)F)c2Cl)CC(c2ccccc2)c2ccccc2)c1 | Dose-dependent effect |

molecular target: T2, Oxysterols receptor LXR-alpha (Homo sapiens, UniProt Q13133); assay: Agonist activity at human LXRalpha assessed as association of SRC1 to LXRalpha ligand binding domain by FRET based cell-free ligand sensing assay
T2 sequence (Q13133 whole entry): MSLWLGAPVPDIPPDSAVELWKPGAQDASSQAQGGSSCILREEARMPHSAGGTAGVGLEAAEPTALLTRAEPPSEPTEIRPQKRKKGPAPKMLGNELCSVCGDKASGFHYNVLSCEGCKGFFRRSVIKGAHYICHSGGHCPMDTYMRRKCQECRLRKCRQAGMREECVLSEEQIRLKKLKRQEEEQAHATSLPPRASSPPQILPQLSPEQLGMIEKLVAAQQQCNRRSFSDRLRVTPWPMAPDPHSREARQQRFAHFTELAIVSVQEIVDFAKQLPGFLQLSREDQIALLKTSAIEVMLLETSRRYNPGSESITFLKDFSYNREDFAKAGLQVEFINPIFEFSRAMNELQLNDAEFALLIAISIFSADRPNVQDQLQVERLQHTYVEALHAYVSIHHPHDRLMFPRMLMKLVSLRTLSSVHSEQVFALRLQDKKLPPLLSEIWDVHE
Procedure, shortened: as §1

| EC50 | SMILES |
| --- | --- |
| 280 nM | C[C@@H](COc1cccc(CC(=O)O)c1)CN(Cc1cccc(C(F)(F)F)c1Cl)CC(c1ccccc1)c1ccccc1 |
| 43 nM | CC(C)(C(=O)O)c1cccc(OCCCN(Cc2cccc(C(F)(F)F)c2Cl)CC(c2ccccc2)c2ccccc2)c1 |
| 331 nM | O=C(O)Cc1ccc2cc(CCN(Cc3cccc(C(F)(F)F)c3Cl)CC(c3ccccc3)c3ccccc3)oc2c1 |

test system: Macrophage; assay: Increase in ABCA1 gene expression in human primary macrophages at 30 nM relative to control; type: functional

| SMILES | fold change (FC) |
| --- | --- |
| CC(C)(C(=O)O)c1cccc(OCCCN(Cc2cccc(C(F)(F)F)c2Cl)CC(c2ccccc2)c2ccccc2)c1 | 3 |

test system: Macrophage; assay: Increase in SREBP1 gene expression in human primary macrophages at 100 nM relative to control; type: functional

| SMILES | fold change (FC) |
| --- | --- |
| CC(C)(C(=O)O)c1cccc(OCCCN(Cc2cccc(C(F)(F)F)c2Cl)CC(c2ccccc2)c2ccccc2)c1 | 5.8 |

test system: RAW264.7; assay: Induction of [3H]cholesterol efflux in mouse RAW264.7 cells loaded with acetylated-LDL after 24 hrs relative to 2-(3-(3-((2-chloro-3-(trifluoromethyl)benzyl)(2,2-diphenylethyl)amino)propoxy)phenyl)acetic acid; type: functional
Procedure, shortened: (§2)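 Mouse RAW 264.7 macrophages were grown overnight, then loaded for 24 h with acetylated LDL (final 50 µg/mL) plus 3H-cholesterol (5 µCi/mL). Cells were washed and held 24 h in serum-free, phenol red-free medium with 1% fatty acid-free BSA and compound in DMSO. Efflux then ran 24 h into medium with 0.1% BSA, 5 µg/mL apoA-I and fresh compound. Filtered medium and NaOH cell lysate were counted by scintillation.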

| SMILES | fold change (FC) |
| --- | --- |
| CC(C)(C(=O)O)c1cccc(OCCCN(Cc2cccc(C(F)(F)F)c2Cl)CC(c2ccccc2)c2ccccc2)c1 | 2 |

test system: Macrophage; assay: Increase in ABCA1 gene expression in human primary macrophages; type: functional, cell-based

| SMILES | Activity |
| --- | --- |
| CC(C)(C(=O)O)c1cccc(OCCCN(Cc2cccc(C(F)(F)F)c2Cl)CC(c2ccccc2)c2ccccc2)c1 | Dose-dependent effect |

molecular target: T3, Oxysterols receptor LXR-alpha (Homo sapiens) (UniProt Q13133); assay: Agonist activity at human LXRalpha assessed as association of SRC1 to LXRalpha ligand binding domain by FRET based cell-free ligand sensing assay relative 2-(3-(3-((2-chloro-3-(trifluoromethyl)benzyl)(2,2-diphenylethyl)amino)propoxy)phenyl)acetic acid
T3 sequence (whole entry): T2 sequence (Q13133 whole entry)
Procedure, shortened: as §1

| Activity | SMILES |
| --- | --- |
| 67% | C[C@@H](COc1cccc(CC(=O)O)c1)CN(Cc1cccc(C(F)(F)F)c1Cl)CC(c1ccccc1)c1ccccc1 |
| 100% | CC(C)(C(=O)O)c1cccc(OCCCN(Cc2cccc(C(F)(F)F)c2Cl)CC(c2ccccc2)c2ccccc2)c1 |
| 53% | O=C(O)Cc1ccc2cc(CCN(Cc3cccc(C(F)(F)F)c3Cl)CC(c3ccccc3)c3ccccc3)oc2c1 |

test system: RAW264.7; assay: Induction of [3H]cholesterol efflux in mouse RAW264.7 cells loaded with acetylated-LDL after 24 hrs; type: functional, cell-based
Procedure, shortened: as §2

| EC50 | SMILES |
| --- | --- |
| 76 nM | C[C@@H](COc1cccc(CC(=O)O)c1)CN(Cc1cccc(C(F)(F)F)c1Cl)CC(c1ccccc1)c1ccccc1 |
| 7 nM | CC(C)(C(=O)O)c1cccc(OCCCN(Cc2cccc(C(F)(F)F)c2Cl)CC(c2ccccc2)c2ccccc2)c1 |
